Reference: PubChem BioAssay
Results filed as inconclusive are left out.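 How the source made its calls, unless noted: active means RAM network inhibition above 8.4% in each of two replicates, 3 SD over the compound average; inconclusive means above 8.4% inhibition in only one replicate; inactive means 8.4% inhibition or less in each replicate.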

Legend:
[1] = S. cerevisiae growth inhibition in permissive medium (OD615), pilot counter-assay for S. cerevisiae lifespan shortening project, permissive growth control (AID 705;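 active means growth inhibition above 25% in both replicates, a cutoff set 3 SD above the mean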); details: OD615, 24 h, at 10 µM, stronger effect = higher value
In short: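 Test system: Saccharomyces cerevisiae strain carrying genetically modified DeaD replicative-lifespan system; buffer or medium: SC raffinose/galactose permissive medium; dosing: one dose 10 µM, DMSO 0.25% final; times: 24 h exposure, 30 °C; measured by: OD at 615 nm; read-out basis: growth inhibition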

[2] = S. cerevisiae growth inhibition in restrictive medium, OD615, pilot screen, restrictive growth control, yeast lifespan reduction project (AID 706;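 active means growth inhibition above a set limit, 3 SD over mean compound inhibition, in both replicates, cut at about 43% in these data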;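 further: modified DeaD lifespan yeast strain shifted to restrictive glucose medium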); details: OD615, 48 h, at 10 µM, stronger effect = higher value
In short: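 material = engineered S. cerevisiae DeaD strain | buffer or medium = glucose-based CSMM-D restrictive medium | dosing = one concentration, 10 µM final, 0.25% DMSO | schedule = 4 h pre-growth plus 48 h compound exposure, 30 °C | detection = OD615 absorbance reading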

[3] = doxorubicin toxicity protection in MRP-1 cells – H69AR cells, CellTiter-Glo, duplicate, MRP-1 activator project, pilot screen (AID 807;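 active means viability increase at or above a cutoff of the median across tested compounds plus 3 SD, cut at about 8.5% in these data, passing the limit was not always enough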;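 further: compound pretreatment 18-22 h then 72 h combined with doxorubicin; 0% = doxorubicin alone and 100% = vehicle without doxorubicin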); details: H69AR viability with doxorubicin, CellTiter-Glo luminescence; at 10 µM; stronger effect = higher value
[4] = viability of HCT116 without oncogenic beta-catenin – human colon tumor cells, pilot screen (AID 823;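 active means cell viability at or below a set limit in both duplicate runs, the limit being the all-compound median minus 4 SD, cut at about 23% in these data, passing the limit was not always enough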;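 further: 0% = wells killed by 20 µM Hyamine and 100% = untreated DMSO cell wells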); details: HCT116 beta-catenin knockout viability, CellTiter-Glo, 60 h; at 10 µM; stronger effect = lower value
[5] = viability of PTEN-null HCT116 cells – cell-based, HCT116 clonal line, CellTiter-Glo, pilot screen (AID 824;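 active means viability at or below 27.92% in each of two runs, the all-compound median minus 4 SD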;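 further: 0% = 20 µM Hyamine control and 100% = vehicle cell control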); details: HCT116 PTEN-deleted viability, 60 h, at 10 µM, stronger effect = lower value
[6] = RAM pathway blockade in budding yeast – dse1pr::URA3 reporter, 5-FOA selection, pilot screen (AID 869;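 active means inhibition over a set limit, the all-compound mean plus 3 SD, in both replicate runs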;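 further: 0% = DMSO wells with no growth and 100% = 10 µM 1-NA-PP1 with full growth; RAM network block rescues cells from 5-FOA so hits raise OD615 growth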); details: S. cerevisiae dse1pr::URA3 5-FOA growth, OD615, 2 d; at 10 µM; stronger effect = higher value; strain carries analog-sensitive mutant Cbk1 kinase
[7] = RAM signaling pathway blockade in yeast – S. cerevisiae, Pdr1DBD-CYC8 efflux-inhibited sensitized strain, primary screen (AID 1298);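 further: 0% = DMSO untreated cells without growth and 100% = 10 µM 1-NA-PP1 full growth; higher means more yeast growth rescued from 5-FOA killing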; details: S. cerevisiae cbk1-as DSE1-URA3 strain, 5-FOA growth OD615, 2 d; at 50 µM; stronger effect = higher value

CCn1c(C(=O)N2CCc3ccccc3C2)cc2sccc21
inactive: growth inhibition [1] -11.6% | growth inhibition [2] -2.25% | viability increase [3] -0.05% | viability [4] 84.1% | viability [5] 74.5% | inhibition [6] 0.465% | RAM network inhibition [7] 4.84%

Cc1cccc(-n2ncc3c(N4CCOCC4)ncnc32)c1
inactive: growth inhibition [1] 6.08% | growth inhibition [2] 17.2% | viability increase [3] -0.68% | viability [4] 101% | viability [5] 90.5% | inhibition [6] 1.59% | RAM network inhibition [7] 0.06%

CC(C)(C)c1ccc(OCC(O)CS(=O)(=O)c2ccccn2)cc1 (configuration not stated)
inactive: growth inhibition [1] -20.8% | growth inhibition [2] -19.1% | viability increase [3] -0.66% | viability [4] 97.8% | viability [5] 94.5% | inhibition [6] -0.5% | RAM network inhibition [7] 4.16%

CCOc1ccc2nc(N3CCCC(C(=O)NCCCN4CCOCC4)C3)sc2c1 (configuration not stated)
inactive: growth inhibition [1] -10.1% | growth inhibition [2] -15.6% | viability increase [3] -2.55% | viability [4] 86.3% | viability [5] 92.8% | inhibition [6] 1.36% | RAM network inhibition [7] 0.52%

O=C(CN1C(=O)CCC1=O)Nc1nc(-c2ccccn2)cs1
inactive: growth inhibition [1] -5.94% | growth inhibition [2] -9.21% | viability increase [3] -0.35% | viability [4] 106% | viability [5] 101% | inhibition [6] 0.045% | RAM network inhibition [7] 3.42%

CSc1nc(C)cc(SCCO)n1
inactive: growth inhibition [1] -3.2% | growth inhibition [2] 8.15% | viability increase [3] -1.79% | viability [4] 105% | viability [5] 102% | inhibition [6] 0.695% | RAM network inhibition [7] 0.46%

Cc1oc(-c2ccc(Cl)cc2)nc1CN1CCCC(C(=O)NCCCN2CCCC2=O)C1 (configuration not stated)
inactive: growth inhibition [1] -14.7% | growth inhibition [2] -21.4% | viability increase [3] -0.61% | viability [4] 63.8% | viability [5] 78.7% | inhibition [6] 1.73% | RAM network inhibition [7] 0.96%

CCc1ccccc1N1CC23C=CC(O2)C(C(=O)OCC(C)C)C3C1=O (configuration not stated)
inactive: growth inhibition [1] -14.3% | growth inhibition [2] -12.6% | viability increase [3] -0.48% | viability [4] 93.7% | viability [5] 89.6% | inhibition [6] 0.385% | RAM network inhibition [7] 0.42%

Cc1c(NC(=O)c2ccc(F)cc2)c(=O)n(-c2ccccc2)n1C
inactive: growth inhibition [1] -15.9% | growth inhibition [2] -7.79% | viability increase [3] -2.08% | viability [4] 106% | viability [5] 96.6% | inhibition [6] 1.34% | RAM network inhibition [7] 1.21%

Cc1ccsc1C1NC(=O)c2c(sc3c2CCN(C)C3)N1 (configuration not stated)
inactive: growth inhibition [1] -1.86% | growth inhibition [2] 1.39% | viability increase [3] -1.41% | viability [4] 97.5% | viability [5] 98.6% | inhibition [6] 1.37% | RAM network inhibition [7] -0.83%

Cn1c(NC(=O)c2ccc3c(c2)OCO3)cc(=O)n(C)c1=O
inactive: growth inhibition [1] -5.14% | growth inhibition [2] -2.67% | viability increase [3] 0.04% | viability [4] 98.5% | viability [5] 92.3% | inhibition [6] 1.05% | RAM network inhibition [7] -2.06%

CCOCCCNC(=O)c1cn(CC(C)C)c(=O)c2cc(OC)c(OC)cc12
inactive: growth inhibition [1] -22.4% | growth inhibition [2] -25.7% | viability increase [3] -2.7% | viability [4] 98.5% | viability [5] 97.9% | inhibition [6] 0.375% | RAM network inhibition [7] 4.93%

CCNc1nc2c(c(=O)[nH]c(=O)n2C)n1Cc1ccc(F)cc1
inactive: growth inhibition [1] -8.34% | growth inhibition [2] -8.31% | viability increase [3] -3.05% | viability [4] 99% | viability [5] 85.2% | inhibition [6] 0.035% | RAM network inhibition [7] 4.88%

Cc1ccc(NC(=O)CSc2nnc(Cn3c(=O)sc4ccccc43)n2C)cc1Cl
inactive: growth inhibition [1] -1.48% | growth inhibition [2] -18.1% | viability increase [3] -4.78% | viability [4] 92.3% | viability [5] 86.6% | inhibition [6] 1.81% | RAM network inhibition [7] 4.65%

CCCN(CCC)C(=O)c1ccc2c(c1)N(Cc1ccccc1)C(=O)CS2=O (configuration not stated)
inactive: growth inhibition [1] 2.79% | growth inhibition [2] -7.64% | viability increase [3] -2.62% | viability [4] 88.1% | viability [5] 83.4% | inhibition [6] 0.885% | RAM network inhibition [7] 1.55%

Cc1nn(C)c(C)c1S(=O)(=O)N(CC(=O)NCc1ccco1)c1ccc(C(C)C)cc1
inactive: growth inhibition [1] -10.3% | growth inhibition [2] -2.95% | viability increase [3] -5.76% | viability [4] 96.8% | viability [5] 97.3% | inhibition [6] -0.17% | RAM network inhibition [7] 7.88%

OCCN1CCN(Cc2cccc(Oc3ccc(Cl)cc3)c2)CC1
inactive: growth inhibition [1] -4.24% | growth inhibition [2] -1.81% | viability increase [3] -3.74% | viability [4] 63.2% | viability [5] 73.1% | inhibition [6] 2.6% | RAM network inhibition [7] -0.21%

Cc1ccc(OS(=O)Nc2cccc3nccnc23)cc1 (configuration not stated)
inactive: growth inhibition [1] 1.61% | growth inhibition [2] 13.2% | viability increase [3] -4.19% | viability [4] 56.8% | viability [5] 55% | inhibition [6] 1.72% | RAM network inhibition [7] 2.2%

CCCCOc1ccc(CN2CCC(O)CC2)cc1
inactive: growth inhibition [1] -18.6% | growth inhibition [2] -6.13% | viability increase [3] -0.47% | viability [4] 90.9% | viability [5] 100% | inhibition [6] 1.06% | RAM network inhibition [7] 2.2%

COC(=O)CC1Oc2ccccc2N(Cc2ccccc2)C1=O (configuration not stated)
inactive: growth inhibition [1] -21.8% | growth inhibition [2] -15.5% | viability increase [3] -0.13% | viability [4] 92.2% | viability [5] 92.5% | inhibition [6] 1.56% | RAM network inhibition [7] 3.83%

O=C(c1ccc2nc(N3CCOCC3)sc2c1)N1CCN(C(=O)c2ccco2)CC1
inactive: growth inhibition [1] -4.29% | growth inhibition [2] 2.97% | viability increase [3] -1.45% | viability [4] 105% | viability [5] 95.8% | inhibition [6] 0.86% | RAM network inhibition [7] 3.05%

COC(=O)c1cc(NC(=O)c2nccnc2C(=O)O)cc(C(=O)OC)c1
inactive: growth inhibition [1] -10.9% | growth inhibition [2] 3.16% | viability increase [3] -1.21% | viability [4] 90.4% | viability [5] 98% | inhibition [6] -0.12% | RAM network inhibition [7] -1.46%

CCOC(=O)C1CCN(C(=O)C2CCN(S(=O)(=O)c3cccc4cccnc34)CC2)CC1
inactive: growth inhibition [1] 4.06% | growth inhibition [2] 3.42% | viability increase [3] -1.75% | viability [4] 102% | viability [5] 97.6% | inhibition [6] 0.585% | RAM network inhibition [7] 1.1%

Nc1ccc(-c2nc3ccc(N)cc3o2)cc1
inactive: growth inhibition [1] 0.07% | growth inhibition [2] 7.21% | viability increase [3] -1.18% | viability [4] 100% | viability [5] 86.8% | inhibition [6] 3.98% | RAM network inhibition [7] 6.51%

CC(C)NC(=O)NC(=O)COc1ncnc2sccc12
inactive: growth inhibition [1] -4.68% | growth inhibition [2] -7.55% | viability increase [3] -1.28% | viability [4] 97.6% | viability [5] 105% | inhibition [6] 1.22% | RAM network inhibition [7] 2.67%

CC(C)NS(=O)(=O)c1ccc(CCC(=O)NCc2cccnc2)cc1
inactive: growth inhibition [1] 2.32% | growth inhibition [2] -6.38% | viability increase [3] -0.9% | viability [4] 88% | viability [5] 92.5% | inhibition [6] 1.33% | RAM network inhibition [7] 1.08%

Cc1cc(NCc2ccccc2)nc(-c2ccccc2O)n1
inactive: growth inhibition [1] -1.8% | growth inhibition [2] -4.48% | viability increase [3] -1.24% | viability [4] 69.5% | viability [5] 70% | inhibition [6] 0.345% | RAM network inhibition [7] 0.61%

COc1ccc(NC2=CC(=O)CC(C)(C)C2)cc1OC
inactive: growth inhibition [1] -5.52% | growth inhibition [2] -8.65% | viability increase [3] -3.58% | viability [4] 96.8% | viability [5] 89.2% | inhibition [6] 0.975% | RAM network inhibition [7] 0.37%

COc1ccc(Br)cc1S(=O)(=O)N1CCN=C1C
inactive: growth inhibition [1] -0.525% | growth inhibition [2] -18.3% | viability increase [3] -1.79% | viability [4] 91.1% | viability [5] 83.4% | inhibition [6] 0.79% | RAM network inhibition [7] -0.12%

CC(C)C(=O)N=c1sc2cc(F)cc(F)c2n1C
inactive: growth inhibition [1] -9.84% | growth inhibition [2] -0.65% | viability increase [3] -1.28% | viability [4] 94.1% | viability [5] 99% | inhibition [6] 0.01% | RAM network inhibition [7] 0.96%

Cn1c(Cn2c(=O)sc3ccccc32)nnc1SCC(=O)N1CCCc2ccccc21
inactive: growth inhibition [1] -4.97% | growth inhibition [2] 0.455% | viability increase [3] -3.71% | viability [4] 96.5% | viability [5] 95.1% | inhibition [6] 1.82% | RAM network inhibition [7] 6.16%

CCOc1ccc(Nc2ncnc(N)n2)cc1
inactive: growth inhibition [1] -16% | growth inhibition [2] -1.21% | viability increase [3] 0.15% | viability [4] 97.4% | viability [5] 102% | inhibition [6] 0.055% | RAM network inhibition [7] 1.11%

O=C(Cc1ccccc1)NCCn1ccc2ccccc21
inactive: growth inhibition [1] -10.7% | growth inhibition [2] -13.2% | viability increase [3] -1.79% | viability [4] 94.6% | viability [5] 88.8% | inhibition [6] 0.01% | RAM network inhibition [7] 3.55%

CC(CCc1ccccc1)NC(=O)CSc1nccc(=O)[nH]1 (configuration not stated)
inactive: growth inhibition [1] -20.5% | growth inhibition [2] -6.91% | viability increase [3] -0.56% | viability [4] 94.2% | viability [5] 94.5% | inhibition [6] 1.06% | RAM network inhibition [7] 2.7%

CSc1nc2ccc(NS(=O)(=O)c3ccc4c(c3)OCCO4)cc2s1
inactive: growth inhibition [1] 0.175% | growth inhibition [2] 0.53% | viability increase [3] 0.31% | viability [4] 90.8% | viability [5] 88.4% | inhibition [6] 0.865% | RAM network inhibition [7] 5.46%

O=C1c2oc3ccccc3c(=O)c2C(c2cccc(O)c2)N1c1ccccn1 (configuration not stated)
inactive: growth inhibition [1] -7.62% | growth inhibition [2] -6.25% | viability increase [3] -0.37% | viability [4] 82.2% | viability [5] 79.6% | inhibition [6] 1.85% | RAM network inhibition [7] -0.1%
